ChEMBL document CHEMBL1132578, “New peptidic cysteine protease inhibitors derived from the electrophilic alpha-amino acid aziridine-2,3-dicarboxylic acid” (J Med Chem, 1999)
Each block holds one compound with its values, some of them ahead of it.

What was measured:
Papain (Carica papaya) [1] = molecular target: T1, Papain (Carica papaya) (UniProt P00784); assay: Percent inhibition of papain by the compound at pH 6.0; details: concentration not given here
T1 sequence (whole entry): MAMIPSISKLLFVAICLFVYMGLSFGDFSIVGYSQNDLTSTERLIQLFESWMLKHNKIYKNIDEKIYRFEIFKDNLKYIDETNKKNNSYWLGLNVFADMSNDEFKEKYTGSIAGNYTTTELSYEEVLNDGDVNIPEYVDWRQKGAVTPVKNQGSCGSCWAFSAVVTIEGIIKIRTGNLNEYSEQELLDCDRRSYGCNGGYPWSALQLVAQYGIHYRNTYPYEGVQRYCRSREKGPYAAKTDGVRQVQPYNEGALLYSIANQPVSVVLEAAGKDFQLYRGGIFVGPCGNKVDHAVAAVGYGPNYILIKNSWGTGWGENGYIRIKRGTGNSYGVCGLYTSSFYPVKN
How it was run: (§1)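 Papain (0.5 mg/mL) with 1.49 mM L-BAPA, with or without 17 µM inhibitor for 30 min, at pH 5.2–8.0 (citrate pH 4–6, phosphate pH 6–8), 25 °C; nitroanilide release read at 405 nm. Activities are means of five assays; percent inhibition compares inhibited and uninhibited activity.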

Papain (Carica papaya) [2] = molecular target: T1, Papain (Carica papaya); assay: pH dependency of inhibition of papain without the compound at pH 7.0 mean values from five assays.; how it was run: as §1
Papain (Carica papaya) [3] = molecular target: T1, Papain (Carica papaya); assay: pH dependency of inhibition of papain without the compound at pH 6.0 mean values from five assays.; how it was run: as §1
Papain (Carica papaya) [4] = molecular target: T1, Papain (Carica papaya); assay: pH dependency of inhibition of papain with the compound at pH 7.0 [I] = 17 uM, incubation time = 30 minutes, [S] = 1.49 mM L-BAPA, [E] = 0.5 mg m/L; how it was run: as §1
Papain (Carica papaya) [5] = molecular target: T1, Papain (Carica papaya); assay: Percent inhibition of papain by the compound at pH 5.2; details: concentration not given here; how it was run: as §1
Papain (Carica papaya) [6] = molecular target: T1, Papain (Carica papaya); assay: pH dependency of inhibition of papain with the compound at pH 5.2 [I] = 17 uM, incubation time = 30 minutes, [S] = 1.49 mM L-BAPA, [E] = 0.5 mg m/L; how it was run: as §1
[7] = molecular target: T2, Calpain-1 catalytic subunit (Homo sapiens, UniProt P07384); assay: Compound was evaluated for inhibition constant for the non-time dependent inhibition of Calpain 1; no inhibition; parameters: species or system Sus scrofa
T2 sequence (P07384 whole entry): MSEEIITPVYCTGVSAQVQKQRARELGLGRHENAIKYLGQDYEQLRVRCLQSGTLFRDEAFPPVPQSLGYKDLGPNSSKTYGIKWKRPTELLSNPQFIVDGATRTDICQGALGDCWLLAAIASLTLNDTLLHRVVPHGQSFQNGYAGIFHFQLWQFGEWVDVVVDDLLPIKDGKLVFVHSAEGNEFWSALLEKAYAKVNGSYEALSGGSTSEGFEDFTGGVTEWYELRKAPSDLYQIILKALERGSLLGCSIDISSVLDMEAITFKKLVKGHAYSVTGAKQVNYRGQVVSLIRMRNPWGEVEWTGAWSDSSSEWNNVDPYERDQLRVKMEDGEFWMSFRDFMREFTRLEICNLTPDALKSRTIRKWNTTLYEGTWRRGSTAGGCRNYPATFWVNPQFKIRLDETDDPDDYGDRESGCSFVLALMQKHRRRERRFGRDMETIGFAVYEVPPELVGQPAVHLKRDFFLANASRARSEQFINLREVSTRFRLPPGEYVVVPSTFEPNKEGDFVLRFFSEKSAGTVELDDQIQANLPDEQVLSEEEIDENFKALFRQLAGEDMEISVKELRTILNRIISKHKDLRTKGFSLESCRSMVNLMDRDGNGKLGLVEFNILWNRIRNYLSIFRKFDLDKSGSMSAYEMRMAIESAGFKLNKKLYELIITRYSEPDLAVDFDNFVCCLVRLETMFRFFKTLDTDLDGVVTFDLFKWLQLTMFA

Papain (Carica papaya) [8] = molecular target: T1, Papain (Carica papaya)
Papain (Carica papaya) [9] = molecular target: T1, Papain (Carica papaya); assay: Percent inhibition of papain by the compound at pH 8.0; details: concentration not given here; how it was run: as §1
Papain (Carica papaya) [10] = molecular target: T1, Papain (Carica papaya); assay: pH dependency of inhibition of papain with the compound at pH 8.0 [I] = 17 uM, incubation time = 30 minutes, [S] = 1.49 mM L-BAPA, [E] = 0.5 mg m/L; how it was run: as §1
Pro-cathepsin H [11] = molecular target: T3, Pro-cathepsin H (Homo sapiens, UniProt P09668); assay: Compound was evaluated for inhibition constant for the non-time dependent inhibition of Cathepsin H.
T3 sequence (P09668 whole entry): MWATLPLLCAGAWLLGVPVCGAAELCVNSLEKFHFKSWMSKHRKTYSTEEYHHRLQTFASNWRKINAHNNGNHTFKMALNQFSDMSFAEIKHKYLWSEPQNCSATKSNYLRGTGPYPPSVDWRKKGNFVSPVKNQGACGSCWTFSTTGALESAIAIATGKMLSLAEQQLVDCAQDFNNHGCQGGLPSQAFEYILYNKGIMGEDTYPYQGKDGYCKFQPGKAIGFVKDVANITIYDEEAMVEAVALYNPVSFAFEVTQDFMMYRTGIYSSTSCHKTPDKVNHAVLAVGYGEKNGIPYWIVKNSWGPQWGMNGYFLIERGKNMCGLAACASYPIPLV

Papain (Carica papaya) [12] = molecular target: T1, Papain (Carica papaya); assay: pH dependency of inhibition of papain with the compound at pH 6.0 [I] = 17 uM, incubation time = 30 minutes, [S] = 1.49 mM L-BAPA, [E] = 0.5 mg m/L; how it was run: as §1
Papain (Carica papaya) [13] = molecular target: T1, Papain (Carica papaya); remark: listed apart in the source
Papain (Carica papaya) [14] = molecular target: T1, Papain (Carica papaya); assay: pH dependency of inhibition of papain without the compound at pH 5.2 mean values from five assays.; how it was run: as §1
Papain (Carica papaya) [15] = molecular target: T1, Papain (Carica papaya); assay: pH dependency of inhibition of papain without the compound at pH 6.5 mean values from five assays.; how it was run: as §1
Papain (Carica papaya) [16] = molecular target: T1, Papain (Carica papaya); remark: listed apart in the source
Papain (Carica papaya) [17] = molecular target: T1, Papain (Carica papaya); assay: pH dependency of inhibition of papain without the compound at pH 8.0 mean values from five assays.; how it was run: as §1
[18] = molecular target: Procathepsin L (Homo sapiens) (UniProt P07711); details: Paramecium tetraurelia
Cathepsin B (Bos taurus) [19] = molecular target: Cathepsin B (Bos taurus) (UniProt P07688)
Papain (Carica papaya) [20] = molecular target: T1, Papain (Carica papaya); assay: Percent inhibition of papain by the compound at pH 7.0; details: concentration not given here; how it was run: as §1
Papain (Carica papaya) [21] = molecular target: T1, Papain (Carica papaya); assay: pH dependency of inhibition of papain with the compound at pH 6.5 [I] = 17 uM, incubation time = 30 minutes, [S] = 1.49 mM L-BAPA, [E] = 0.5 mg m/L; how it was run: as §1
Papain (Carica papaya) [22] = molecular target: T1, Papain (Carica papaya); assay: Percent inhibition of papain by the compound at pH 6.5; details: concentration not given here; how it was run: as §1
Papain (Carica papaya) [23] = molecular target: T1, Papain (Carica papaya); remark: listed apart in the source
Cathepsin B (Bos taurus) [24] = molecular target: Cathepsin B (Bos taurus) (UniProt P07688); assay: Evaluated for second-order rate constants for the inactivation of mammalian lysosomal cathepsin B.
Pro-cathepsin H [25] = molecular target: T3, Pro-cathepsin H; assay: Inhibition constant for the non time dependent inhibition of Cathepsin H; no inhibition
Papain (Carica papaya) [26] = molecular target: T1, Papain (Carica papaya); assay: Second-order rate constants for the inactivation of papain (vacuolar plant enzyme)
How it was run: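 Papain with L-BAPA (405 nm) in 50 mM phosphate pH 6.5, 5 mM EDTA, 5 mM cysteine, or with Z-Phe-Arg-AMC in phosphate pH 6.5 with DTT, EDTA, Brij 35; 25 °C. kobs at 3–7 inhibitor concentrations, continuous or dilution assay; k2nd = ki/Ki, or from linear kobs vs [I] when unsaturated; substrate-corrected (Km 2.5 mM L-BAPA, 0.09 mM Z-Phe-Arg-AMC).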

[27] = molecular target: Procathepsin L (Homo sapiens) (UniProt P07711); assay: Evaluated for second-order rate constants for the inactivation of mammalian lysosomal cathepsin L.
calpain I = assay: Inhibition constant for the non time dependent inhibition of calpain I

Sequence of Procathepsin L (Homo sapiens) (P07711 114-333 limits assumed): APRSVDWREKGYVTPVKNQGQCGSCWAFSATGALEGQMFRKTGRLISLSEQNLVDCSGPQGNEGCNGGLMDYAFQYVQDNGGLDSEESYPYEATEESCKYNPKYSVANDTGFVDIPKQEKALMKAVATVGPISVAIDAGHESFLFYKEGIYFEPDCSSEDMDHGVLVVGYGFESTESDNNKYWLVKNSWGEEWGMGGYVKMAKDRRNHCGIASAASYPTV

inhibition (Papain (Carica papaya) [1]): 81.1%
Activity (Papain (Carica papaya) [2]): 7.33 mU/mL
Activity (Papain (Carica papaya) [3]): 7.33 mU/mL
Activity (Papain (Carica papaya) [4]): 0.75 mU/mL
inhibition (Papain (Carica papaya) [5]): 71.6%
Activity (Papain (Carica papaya) [6]): 1.86 mU/mL
Ki [7]: Not Active
ki/Ki (Papain (Carica papaya) [8]): 1.2 M⁻¹ s⁻¹
inhibition (Papain (Carica papaya) [9]): 89.7%
Activity (Papain (Carica papaya) [10]): 0.75 mU/mL
Ki (Pro-cathepsin H [11]): 210 µM
Activity (Papain (Carica papaya) [12]): 1.38 mU/mL
ki/Ki (Papain (Carica papaya) [13]): 6.8 M⁻¹ s⁻¹
Activity (Papain (Carica papaya) [14]): 6.54 mU/mL
Activity (Papain (Carica papaya) [15]): 7.38 mU/mL
ki/Ki (Papain (Carica papaya) [16]): 7.07 M⁻¹ s⁻¹
Activity (Papain (Carica papaya) [17]): 7.31 mU/mL
ki/Ki [18]: 1.08 M⁻¹ s⁻¹
ki/Ki (Cathepsin B (Bos taurus) [19]): 2.08 M⁻¹ s⁻¹
inhibition (Papain (Carica papaya) [20]): 89.8%
Activity (Papain (Carica papaya) [21]): 0.98 mU/mL
inhibition (Papain (Carica papaya) [22]): 86.7%
ki/Ki (Papain (Carica papaya) [23]): 6.83 M⁻¹ s⁻¹
Compound: CCOC(=O)[C@@H]1[C@@H](C(=O)OCC)N1C(=O)[C@H](Cc1ccccc1)NC(=O)OC(C)(C)C

ki/Ki (Cathepsin B (Bos taurus) [24]): 1.12 M⁻¹ s⁻¹
Ki (Pro-cathepsin H [25]): Not Active
ki/Ki (Papain (Carica papaya) [26]): 1.22 M⁻¹ s⁻¹
ki/Ki [27]: 5.08 M⁻¹ s⁻¹
Ki (calpain I): 160 µM
Compound: CCOC(=O)[C@@H]1[C@@H](C(=O)OCC)N1C(=O)[C@H](C)NC(=O)OCc1ccccc1
